TRPC4 inh: inhibitors of mouse TRPC4 channel; Q9QUQ5; HEK293 TRPC4beta/mu-opioid, DAMGO-evoked Fluo4 calcium flux; stronger effect = lower value; B-score at 10 µM; 300,000 tested, 0.39% active;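 active means B-score over 3 SD under the library average, no early fluorescence shift, positive overall ratio signal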
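Assay system: Stable TRPC4beta/mu-opioid receptor HEK293 cells | Reagent: DAMGO in two steps, submaximal then maximal | Compound dosing: Single concentration per test compound | Signal: Fluo4 Ca2+ flux fluorescence | Evaluation: Per-well B score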
TRPC6 inhibitor: blocks the mouse TRPC6 cation channel | HEK293-TRPC6, membrane potential dye, ACh-evoked depolarization; stronger effect = lower value | B-score at 10 µM | 310,000 tested, 1.1% active;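 active means B-score under library mean minus 3 SD, initial fluorescence not abnormally high, positive integrated signal ratio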;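 further: B-score derived from integrated fluorescence ratio over the kinetic read; more negative B-score means stronger inhibition of depolarization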
Target sequence (Q61143 whole entry, looked up): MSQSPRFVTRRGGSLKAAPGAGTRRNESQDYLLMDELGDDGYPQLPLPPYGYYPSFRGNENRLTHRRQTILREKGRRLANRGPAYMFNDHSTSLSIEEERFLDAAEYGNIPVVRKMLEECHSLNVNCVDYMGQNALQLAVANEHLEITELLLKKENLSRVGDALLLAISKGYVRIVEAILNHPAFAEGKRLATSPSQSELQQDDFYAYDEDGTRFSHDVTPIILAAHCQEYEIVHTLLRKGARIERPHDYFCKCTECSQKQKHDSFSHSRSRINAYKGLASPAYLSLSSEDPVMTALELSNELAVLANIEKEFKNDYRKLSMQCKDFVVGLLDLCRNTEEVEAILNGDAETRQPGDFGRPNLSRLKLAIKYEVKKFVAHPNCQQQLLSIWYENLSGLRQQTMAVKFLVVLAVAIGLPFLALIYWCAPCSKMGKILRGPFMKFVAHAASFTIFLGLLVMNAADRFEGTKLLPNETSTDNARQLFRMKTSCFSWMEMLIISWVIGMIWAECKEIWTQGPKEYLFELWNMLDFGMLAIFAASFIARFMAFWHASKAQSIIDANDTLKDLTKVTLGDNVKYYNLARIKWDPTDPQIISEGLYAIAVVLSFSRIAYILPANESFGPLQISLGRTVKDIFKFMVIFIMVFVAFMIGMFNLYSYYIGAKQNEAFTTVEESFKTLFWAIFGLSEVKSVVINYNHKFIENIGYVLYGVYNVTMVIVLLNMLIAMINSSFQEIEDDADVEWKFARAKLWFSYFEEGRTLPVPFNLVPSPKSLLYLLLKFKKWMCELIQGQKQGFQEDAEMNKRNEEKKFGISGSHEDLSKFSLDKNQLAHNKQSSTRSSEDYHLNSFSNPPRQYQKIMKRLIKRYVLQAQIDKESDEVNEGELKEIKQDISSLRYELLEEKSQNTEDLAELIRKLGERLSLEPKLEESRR
TRPC4 act: TRPC4 (mouse) channel activation; Q9QUQ5; HEK293 TRPC4beta/mu-opioid, Fluo4 calcium fluorescence; stronger effect = higher value; B-score at 10 µM; 310,000 tested, 0.49% active; AID 2237;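 active means B-score above 5 SD of library B-scores, and initial fluorescence ratio not above library mean plus 5 SD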;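 further: positive B-score marks a calcium rise read as TRPC4 activation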
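System – HEK293 cells stably co-expressing mouse TRPC4beta and mu-opioid receptor · Signal – Fluo4 calcium-sensitive dye fluorescence, kinetic, 1 Hz baseline · Benchmarks – buffer (low) and maximal DAMGO (high) · Read-out – B score of integrated fluorescence ratio per well · Incubation – dye loading 45 min room temperature, 110 s kinetic read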
TRPC4 potent: allosteric potentiators of mouse TRPC4 channel; HEK293 TRPC4beta/mu-opioid, DAMGO EC20, Fluo-4 Ca2+ flux; stronger effect = higher value; Q9QUQ5; 310,000 tested, 0.42% active; B-score at 10 µM;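 active means B-score of calcium response area above 5 SD of library B-scores, with initial fluorescence ratio within 5 SD of library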;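 further: B-score of integrated fluorescence ratio over time as area under calcium response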
TRPC6 activator: activators of mouse TRPC6 channel; Q61143; HEK293-TRPC6 membrane potential dye fluorescence; stronger effect = higher value; B-score at 10 µM; 310,000 tested, 0.13% active;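 active means B-score of the integrated fluorescence ratio above library mean plus 3 SD, and starting fluorescence ratio within library mean plus 5 SD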;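 further: higher score means more depolarization so channel activation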
TRPC4 spec 2: second selectivity test of TRPC6 inhibitors: effect on mouse TRPC4; inhibition, % at 10 µM; 920 tested, 42% active; HEK293 TRPC4/MOR, membrane potential dye fluorescence; channel activated by saturating DAMGO dose; shares compounds with TRPC6 inhibitor; AID 2776;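 active means compounds whose fluorescence signal differed from control wells by over 3 SD, either direction, in both duplicate plates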
TRPC4 spec: mouse TRPC4 off-target activity of TRPC6 inhibitors; shares compounds with TRPC6 inhibitor; HEK293 TRPC4/mu-opioid, membrane potential fluorescence; activity change, negative = inhibition, % at 10 µM; 920 tested, 61% active;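 active means rise or fall in signal beyond 3 SD of buffer-only wells in both replicate plates, either sign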;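 further: integrated kinetic ratio of fluorescence range over baseline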
HEK293 MPD ctr 2-1: second check of TRPC6 inhibitor effects in parental HEK293 cells; shares compounds with TRPC6 inhibitor; parental HEK293 membrane potential dye fluorescence; maximal acetylcholine challenge after compound addition; signal change vs control, % at 10 µM; 920 tested, 31% active;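 active means membrane potential signal moving either way by over 3 SD of the maximum-effect control, in both duplicate plates, meaning non-specific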
HEK293 MPD ctr-1: checks TRPC6 inhibitor effects in parental HEK293 cells; shares compounds with TRPC6 inhibitor; parental HEK293 membrane potential dye fluorescence; membrane potential signal change, % at 10 µM; 920 tested, 60% active; AID 2780;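 active means membrane potential signal shifting up or down by more than 3 SD of buffer-only wells, on both duplicate plates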
HEK293 MPD ctr-2: checks TRPC6 modulator effects in parental HEK293 cells; 2,400 tested, 51% active; membrane potential dye fluorescence; membrane potential signal change, % at 10 µM; shares compounds with TRPC6 inhibitor;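 active means membrane potential signal moves up or down beyond 5 SD from buffer-only wells, on both duplicate plates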
HEK293 MPD ctr 2-2: second counter-screen for TRPC6 modulators: effect in parental HEK293 cells. shares compounds with TRPC6 inhibitor. membrane potential dye fluorescence; after compound, maximal acetylcholine stimulation. inhibition, % at 10 µM. 2,400 tested, 14% active. AID 488926;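 active means membrane potential signal drops by more than 5 SD from the mean control signal, in both duplicate plates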;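 further: plate controls were acetylcholine ECmax control wells for no effect and buffer only wells for full effect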
TRPC4/MOR mod: selectivity of TRPC6 modulators against mouse TRPC4; percent change from control (negative = decrease, positive = increase), % at 10 µM; HEK293 TRPC4/mu-opioid, membrane potential fluorescence; AID 488927; shares compounds with TRPC6 inhibitor; 2,400 tested, 69% active;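 active means membrane potential signal moved up or down beyond 5 SD of buffer control wells, in both duplicate plates, actives on both sides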;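 further: plate controls were assay buffer wells for no effect and DAMGO maximal-effect wells for full effect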
TRPC4/MOR inh 2: mouse TRPC4 off-target activity of TRPC6 modulators, second screen; shares compounds with TRPC6 inhibitor; HEK293 TRPC4/mu-opioid, membrane potential dye fluorescence; stimulated with maximal-effect DAMGO; inhibition, % at 10 µM; 2,400 tested, 55% active; AID 488928;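 active means drop in membrane potential signal beyond 5 SD of the control wells in both duplicate plates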;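 further: TRPC4 counter screen for TRPC6 hits run under conditions tuned for TRPC6 not TRPC4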
TRPC6 inh conf: confirmation of mouse TRPC6 inhibitors; shares compounds with TRPC6 inhibitor; HEK293-TRPC6, membrane potential dye, ACh-evoked depolarization; inhibition, % at 10 µM; 3,300 tested, 43% active;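 active means fluorescence ratio falls more than 5 SD below the full-stimulation control mean, in both duplicate runs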;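 further: integrated fluorescence ratio of peak minus minimum over baseline after agonist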
TRPC6 act confirm: confirmation of mouse TRPC6 activators | activation, % at 10 µM | 2,800 tested, 11% active | shares compounds with TRPC6 inhibitor | HEK293-TRPC6 membrane potential dye fluorescence, FDSS | AID 488961;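 active means ratio signal rise beyond 5 SD above unstimulated control wells' mean, seen in both duplicate runs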;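 further: plate controls were buffer EC0 wells for no effect and acetylcholine ECmax response for full effect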
Numbers without * were called inactive; i = inactive; x = no result shown. This is a sample that favours compounds with a hit; in the whole collection about 2.3% have one here.

SMILES	TRPC4 inh	TRPC6 inhibitor	TRPC4 act	TRPC4 potent	TRPC6 activator	HEK293 MPD ctr-2	HEK293 MPD ctr 2-2	TRPC4/MOR mod	TRPC4/MOR inh 2	TRPC6 inh conf	TRPC6 act confirm	others
Cc1ccc(CN(C(=O)c2cc(=O)c3cc(C)cc(C)c3o2)C2CCS(=O)(=O)C2)cc1 (stereo unspecified)	i	i	i	i	i	x	x	x	x	x	x
O=C(c1ccccc1)c1ccc(OCC(O)CNC2CCCc3ccccc32)cc1 (stereo unspecified)	i	i	i	i	i	x	x	x	x	x	x
CCOc1ccc(CCNC(=O)C2CCN(c3nnc(-n4cccc4)s3)CC2)cc1	i	i	i	i	i	x	x	x	x	x	x
COC(=O)c1c(-c2ccc3ccccc3c2)csc1NC(=O)Cc1ccc(OC)c(OC)c1	i	-5.8*	i	i	i	i	i	i	i	i	i
COc1ccc2ccccc2c1CNC(C)CCc1ccccc1 (stereo unspecified)	i	-7.8*	i	i	i	x	x	x	x	53%*	x	TRPC4 spec 2=34%*;TRPC4 spec=90%*;HEK293 MPD ctr 2-1=i;HEK293 MPD ctr-1=56%*
CC1(C)Cc2c(sc3c2c(=N)n(Cc2ccco2)c(=O)n3Cc2ccccc2)CO1	i	i	i	i	i	x	x	x	x	x	x
O=C(CSCc1ccc(F)cc1)N1CCN(c2ccc(F)cc2)CC1	i	-5.4*	i	i	i	i	i	i	i	i	i
Cn1c(=O)n(Cc2ccco2)c(=N)c2c3c(sc21)CCC3	i	-7.1*	i	i	i	-184%*	i	-32%*	46%*	36%*	i
CCCCN(C)Cc1c(C)[nH]c2c(Cl)cccc2c1=O	i	i	i	i	i	x	x	x	x	x	x
O=C(CSc1cnc2ccccc2n1)NC1CCCC1	i	i	i	i	i	x	x	x	x	x	x
COc1cc(-c2cc[n+](C)cc2)ccc1O	i	-6*	i	i	i	-329%*	i	-53%*	i	i	i
C=COCCNC(=S)N1CCOCCOCCN(C(=S)NCCOC=C)CCOCC1	i	-5*	i	i	i	i	i	i	40%*	i	i
COc1ccc(C2/C(=C(/O)c3ccc(S(=O)(=O)N4CCOCC4)cc3)C(=O)C(=O)N2CCN2CCOCC2)cc1 (stereo unspecified)	i	i	i	i	i	x	x	x	x	x	x
Cc1cccc(NS(=O)(=O)c2cccc(C(=O)N3CCN(c4ccccn4)CC3)c2)c1	i	-10*	i	i	i	x	x	x	x	79%*	x	TRPC4 spec 2=i;TRPC4 spec=2.7%*;HEK293 MPD ctr 2-1=220%*;HEK293 MPD ctr-1=1.3%*
CCCNC(=O)c1ccc2c(=O)c(O)c(C)[nH]c2c1	i	i	i	i	i	x	x	x	x	x	x
CCCCCCCCCn1c2c(c(=N)c3c1CCC3)CCC2	i	-6.3*	i	i	i	-169%*	i	-21%*	36%*	i	i
CCC(C)NC(=O)CSc1nc2scc(-c3ccccc3)c2c(=O)[nH]1 (stereo unspecified)	i	i	i	i	i	x	x	x	x	x	x
CSc1cccc(NC(=S)N2CCC(N(C)C3CCCCCC3)CC2)c1	i	-7.8*	i	i	i	x	x	x	x	i	i	TRPC4 spec 2=58%*;TRPC4 spec=i;HEK293 MPD ctr 2-1=i;HEK293 MPD ctr-1=0.9%*
COc1ccc(S(=O)(=O)N(C(C)=O)c2ccc3oc(=O)sc3c2)cc1	i	i	i	i	i	x	x	x	x	x	x
COc1cc2c(cc1OC)C(c1ccc(Cl)cc1)=NCC2	i	-6.2*	i	i	i	-275%*	i	-40%*	52%*	44%*	i
O=C(c1cccc(S(=O)(=O)N2CCCCCC2)c1)N1CCN(c2ccccc2)CC1	i	-5.2*	i	i	i	106%*	i	19%*	i	i	x
N#CC(C#N)=C/C=C(\Nc1ccc(Cl)cc1)c1ccc(Cl)cc1	i	-5.2*	i	i	i	i	i	i	38%*	i	i
COC(=O)N/N=C(\C)c1ccc(-n2ccnc2)cc1	i	i	i	i	i	x	x	x	x	x	x
c1ccc(CN2CCC(Nc3nc(-c4cccnc4)nc4ccccc34)CC2)cc1	i	-6.3*	i	i	i	-294%*	i	-52%*	66%*	56%*	i
CN1CCN(c2ccc(S(=O)(=O)N3CCCCC3)cc2NC(=O)c2ccc(F)cc2F)CC1	i	-9*	i	16*	i	x	x	x	x	i	i	TRPC4 spec 2=70%*;TRPC4 spec=i;HEK293 MPD ctr 2-1=278%*;HEK293 MPD ctr-1=0.3%*
Cc1onc(-c2ccccc2)c1C(=O)N/N=C/c1ccc([N+](=O)[O-])s1	i	-8.2*	i	i	i	x	x	x	x	i	i	TRPC4 spec 2=i;TRPC4 spec=i;HEK293 MPD ctr 2-1=i;HEK293 MPD ctr-1=i
Cc1cccc(NC(=O)c2cc(-c3cc(C)ccc3O)n[nH]2)c1	i	i	i	i	i	x	x	x	x	x	x
Cc1c(OCC(=O)N(C)C)ccc2c3c(c(=O)oc12)CCCCC3	i	-11*	i	i	i	x	x	x	x	i	i	TRPC4 spec 2=i;TRPC4 spec=i;HEK293 MPD ctr 2-1=i;HEK293 MPD ctr-1=-0.2%*

Screens from PubChem.
